The list is not random: actives were taken first. Their share in the collection is about 1.6%.
ADAM17 inh = ADAM17 inhibition, QFRET primary screen | P78536 | recombinant ADAM17, EDANS/DABCYL FRET peptide cleavage | inhibition, % at 6.95 µM | 370,000 compounds, 0.83% hits | AID 720648;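 active = inhibition above the mean of compounds lying between control limits plus 3 SD, set per campaign, cut at about 8.5% in these data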;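 note: 0% = DMSO-only wells as the low control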
ADAM10 inh = inhibitors of human ADAM10; recombinant ADAM10, EDANS/DABCYL FRET peptide cleavage, 3 h; inhibition, % at 7 µM; 370,000 compounds, 0.62% hits; AID 720582;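 active = inhibition above a per-campaign cutoff equal to the mean of compounds falling between control-based bounds plus 3 SD, cut at about 20% in these data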;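 note: 0% = DMSO wells while the 100% control is not disclosed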
Tn7 DDE FP = inhibitors of Tn7 peptide binding to human fibrin DD(E); P02675; AID 720508; inhibition, % at 8.3 µM; 370,000 compounds, 0.13% hits; FP displacement of FITC-Tn7 peptide from fibrin DD(E); 0% = median of compound wells per plate;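 active = inhibition above the mean of compounds falling within the control limits plus 3 SD of them, cut at about 14% in these data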;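 note: 0% = plate median of compound wells and 100% = 10 µM Aha-Tn7 peptide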
Target sequence (P02675 whole entry, looked up): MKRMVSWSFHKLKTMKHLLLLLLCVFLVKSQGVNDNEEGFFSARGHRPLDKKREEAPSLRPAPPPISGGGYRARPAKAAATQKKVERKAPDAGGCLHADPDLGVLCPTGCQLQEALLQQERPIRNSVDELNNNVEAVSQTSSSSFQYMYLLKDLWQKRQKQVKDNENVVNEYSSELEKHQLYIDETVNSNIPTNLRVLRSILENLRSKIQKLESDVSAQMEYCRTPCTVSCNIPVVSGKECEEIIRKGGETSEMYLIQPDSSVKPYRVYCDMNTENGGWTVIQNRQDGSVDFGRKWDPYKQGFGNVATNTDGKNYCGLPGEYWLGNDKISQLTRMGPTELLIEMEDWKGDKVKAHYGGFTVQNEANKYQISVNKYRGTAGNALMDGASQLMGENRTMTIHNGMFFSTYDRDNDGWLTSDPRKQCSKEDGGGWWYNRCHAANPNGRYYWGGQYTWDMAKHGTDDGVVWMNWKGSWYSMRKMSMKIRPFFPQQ
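Test system – human fibrin DD(E) · Times – 10 min preincubation, 3 h with tracer, room temperature · Detection – fluorescence polarization of the labelled Tn7 tracer · Measure – percent inhibition normalized to high-control wells · Benchmarks – high control wells with 10 µM unlabelled Aha-Tn7 peptide (full inhibition) · Repeats – singlicate testing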
Tn6 DDE FP = DD(E)-Tn6 binding inhibition, primary FP screen; Fibrin DD(E) TRITC-Tn6 fluorescence polarization displacement; inhibition, % at 8.3 µM; 370,000 compounds, 0.21% hits; P02675;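 active = inhibition above a per-campaign cutoff: mean of compounds within control limits plus 3 SD, cut at about 15% in these data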;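 note: 0% = median of all compound wells on the plate and 100% = blocking peptide control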
MT1-MMP act inh = blocks activation of human MT1-MMP; 360,000 compounds, 0.061% hits; HT1080 RFP-PRO-GFP cells, GFP/RFP ratio fluorescence, overnight; percent of plate control window, DMSO zero; P50281; AID 651647; GFP/RFP ratio change, % at 20 µM;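 active = GFP/RFP ratio change of at least 30% with cell ATP level not reduced by more than half and red fluorescence within 50% of control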
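Compound: 20 µM single dose, 1% DMSO / System: HT1080 RFP-PRO-GFP cells / Controls: DMSO and RFP-L50D-GFP cell wells / Read-out basis: GFP/RFP fluorescence ratio / Schedule: overnight compound exposure at 37 °C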
ADAM10 confirm = human ADAM10 inhibition, confirmation | 2,100 compounds, 1% hits | shares compounds with ADAM10 inh | AID 743208 | inhibition, % at 6.95 µM | ADAM10 QFRET peptide cleavage, EDANS fluorescence;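 active = inhibition above about 20% chosen separately for each screening run, limit read from the data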;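 note: 0% = DMSO wells and 100% = marimastat wells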
ADAM17 ctr = counter-screen for ADAM10 exosite inhibitors: inhibitors of human ADAM17. shares compounds with ADAM10 inh. inhibition, % at 6.95 µM. AID 743214. 2,100 compounds, 0.5% hits. ADAM17 QFRET peptide cleavage, EDANS fluorescence;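 active = mean triplicate inhibition above the solvent-only control wells' mean plus 3 SD, cut at about 12% in these data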;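 note: 0% = DMSO wells and 100% = marimastat wells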
ADAM10 counter = inhibits human ADAM10 in ADAM17 exosite counter-screen | AID 743256 | inhibition, % at 6.95 µM | shares compounds with ADAM17 inh | 2,900 compounds, 47% hits | recombinant ADAM10, EDANS/DABCYL FRET peptide cleavage, 3 h;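 active = mean inhibition over the triplicate runs exceeds the activity threshold set in the earlier primary screen, cut at about 20% in these data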;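 note: 0% = DMSO wells and 100% = marimastat wells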
ADAM17 confirm = human ADAM17 inhibition, confirmation. shares compounds with ADAM17 inh. recombinant ADAM17, EDANS/DABCYL QFRET peptide cleavage. inhibition, % at 6.95 µM. 2,900 compounds, 65% hits;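 active = mean inhibition across replicates above the hit cutoff set in the primary screen, cut at about 8.5% in these data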;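 note: 0% = DMSO wells and 100% = marimastat wells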
Active calls of the source: *; i = inactive; · = no result shown.

SMILES	ADAM17 inh	ADAM10 inh	Tn7 DDE FP	Tn6 DDE FP	MT1-MMP act inh	ADAM10 confirm	ADAM17 ctr	ADAM10 counter	ADAM17 confirm
Cc1ccc(-n2c(Cc3cccs3)nnc2SCC(=O)Nc2ccc(OCc3ccccc3)cc2)cc1	12*	21*	3	-6	·	11	3	22*	15*
Cc1cccc(NC(=S)N/N=C/c2ccc([N+](=O)[O-])s2)c1	13*	26*	6	-9	-31	8	4	23*	15*
O=C1CCCN1c1ccc(S(=O)(=O)Oc2cccc(Cl)c2)cc1[N+](=O)[O-]	9.7*	20*	-6	3	-3	3	1	5	5
O=C(CSc1nc2ccccc2c(=O)n1-c1ccc(F)c(Cl)c1)Nc1cccc(S(=O)(=O)N2CCOCC2)c1	10*	20*	3	4	0	8	2	30*	20*
O=c1c(O)c(-c2ccc(O)cc2)oc2cc(O)cc(O)c12	8.9*	21*	-8	-11	-10	-2	0	-5	3
Cc1cccc(NC(=O)c2nc[nH]c2C(=O)N[C@@H](C)c2ccccc2)c1	10.0*	26*	-1	-6	3	9	3	29*	15*
Cc1cccc(NC(=O)c2nc[nH]c2C(=O)N(C)Cc2ccccc2)c1	9.4*	21*	2	6	9	2	0	10	7
Cn1c(Cc2cccs2)nnc1SCC(=O)Nc1ccc(OCc2ccccc2)cc1	2	11	-4	1	·	·	·	·	·
O=C(CSc1nnc(COc2ccccc2)n1-c1ccc(Cl)cc1)Nc1ccccc1-c1ccccc1	13*	28*	-1	-6	·	6	2	19	14*
CCCCCN(C(=O)CCc1cn(CCCCC)c2ccccc12)c1ccc(Oc2cccnc2)cc1	-3	-2	-4	-6	·	·	·	·	·
O=C(CSc1nnc(-c2ccccc2)n1Cc1ccco1)Nc1ccc(Oc2ccccc2)cc1	0	-5	3	2	·	·	·	·	·
COC(=O)[C@]12C[C@H](CC(=O)N3CCOCC3)C(=O)N(CCC3=CCCCC3)C1=C[C@H](C(C)C)O[C@@H]2C1CC1	1	5	1	10	·	·	·	·	·
O=C(Nc1cccc(O)c1)c1cc(-c2ccccc2Cl)on1	1	9	5	-4	-1	·	·	·	·
COC(=O)[C@H](CC(C)C)N(Cc1cn(CC2CCCCC2)nn1)S(=O)(=O)c1ccc(F)cc1Br	4	11	5	-1	·	·	·	·	·
COc1cc(/C=N/NC(=O)COc2cccc(F)c2)ccc1OS(=O)(=O)c1ccc(C)cc1	13*	25*	-1	-2	6	8	3	24*	16*
CC1CCN(c2ccc(C(=O)Nc3ccc4c(c3)OCO4)cc2[N+](=O)[O-])CC1	8.7*	20*	-8	7	0	6	2	30*	16*
Cc1ccc2[nH]c(=O)c(CN(CCCO)S(=O)(=O)c3c(C)ccc4nsnc34)cc2c1	1	-12	-8	-4	3	·	·	·	·
COC(=O)c1cc(C(C)c2c[nH]c3ccccc23)n2ccccc12 (configuration not stated)	-227	i	11	1	·	·	·	·	·
CCOC(=O)N1CCN(C(=O)C[C@H]2C[C@@]3(C(=O)OC)C(=C[C@H](C(C)(C)C)O[C@@H]3C)N(Cc3ccc4c(c3)OCO4)C2=O)CC1	1	3	-1	1	·	·	·	·	·
CN(C)S(=O)(=O)c1cccc(NC(=O)CSc2nc3ccccc3n2-c2ccccc2)c1	10*	20*	2	5	-19	7	2	24*	13*
Cc1ccc(S(=O)(=O)N(C)c2ccc(OCc3cccc(C)c3)cc2)cc1	3	2	-9	-8	-7	·	·	·	·
C[C@H](O)[C@@H]1C(=O)N2CCc3c([nH]c4c(-c5ccccc5)cccc34)[C@@H]2C[C@@H]1N(C)C(=O)Nc1ccccc1	-37	-153	1	4	·	·	·	·	·
Cc1cc(C(=O)OC(C(=O)Nc2cccc(C(F)(F)F)c2)c2ccccc2)c(C)o1 (configuration not stated)	16*	30*	0	-3	-4	7	3	38*	24*
CC(=O)c1cc(Cl)ccc1OC(=O)c1ccco1	-7	3	5	-1	-1	·	·	·	·
COC(=O)c1cc(NS(=O)(=O)c2ccc(N3CCCCC3)c([N+](=O)[O-])c2)cc(C(=O)OC)c1	6	18	-1	6	-1	·	·	·	·
SMILES	ADAM17 inh	ADAM10 inh	Tn7 DDE FP	Tn6 DDE FP	MT1-MMP act inh	ADAM10 confirm	ADAM17 ctr	ADAM10 counter	ADAM17 confirm
Cc1ccc(C(=O)Oc2cccc(NC(=O)c3ccccc3)c2)cc1C	13*	25*	6	-4	1	9	2	24*	14*
COc1ccc(-n2c(SCC(=O)Nc3cc(C)on3)nc3c(c2=O)SCC3)cc1	0	1	3	1	-1	·	·	·	·
COc1ccc(-n2c(SCC(=O)Nc3cc(C)c(NC(=O)c4ccccc4)cc3OC)nnc2-c2ccco2)cc1	12*	24*	-9	1	·	5	5	19	8.7*
CC(C)(C)c1ccc2c(c1)OC(C(=O)N/N=C\c1ccccn1)CO2 (configuration not stated)	12*	21*	-11	7	16	-1	0	-2	2
COc1ccccc1-c1coc2cc(OC(=O)N3CCOCC3)ccc2c1=O	-4	-8	-1	-4	0	·	·	·	·
Cc1ccc(C(=O)OCc2ccc3c(c2)OCO3)cc1S(=O)(=O)N1CCCCC1	13*	21*	-6	-3	-8	4	1	15	9.4*
O=S1(=O)N[C@@H](Cc2ccccc2)COc2cc(N3CCOCC3)ccc21	-3	-7	9	11	·	·	·	·	·
O=C(Nc1cc(Cl)cc(Cl)c1)c1cccc(OC(F)F)c1	12*	27*	6	-8	8	7	2	23*	13*

Screens: PubChem, several laboratories
